Activity calls are given as the source filed them. The calls are words filed in the database; no cut-off is given here.
Legend:
[1] = Cmax in SHR rat at 10 mg/kg, po; type: ADME, organism-based; parameters: dose 10 mg/kg, route oral; settings: in vivo
Method in brief: (§1)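 SHR received a single oral dose of 1, 3 or 10 mg/kg. Systemic exposure was determined as plasma Cmax and AUC.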

[2] = target: T1, Type-2 angiotensin II receptor (Homo sapiens, UniProt P50052); test: Binding affinity to human Angiotensin receptor 2
T1 sequence (P50052 whole entry): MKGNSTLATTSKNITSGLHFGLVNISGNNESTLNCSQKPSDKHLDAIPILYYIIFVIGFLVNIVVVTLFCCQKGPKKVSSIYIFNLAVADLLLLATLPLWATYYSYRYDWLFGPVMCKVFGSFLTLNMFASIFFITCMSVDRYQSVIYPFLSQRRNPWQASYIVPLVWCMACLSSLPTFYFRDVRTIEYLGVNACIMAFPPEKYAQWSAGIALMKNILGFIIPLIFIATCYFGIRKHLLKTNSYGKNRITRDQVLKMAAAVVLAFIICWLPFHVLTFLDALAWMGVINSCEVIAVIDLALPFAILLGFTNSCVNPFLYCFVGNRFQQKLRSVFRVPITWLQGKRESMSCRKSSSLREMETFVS

[3] = target: T2, Peroxisome proliferator-activated receptor delta (Homo sapiens) (UniProt Q03181); test: Transactivation of human PPARbeta
T2 sequence (whole entry): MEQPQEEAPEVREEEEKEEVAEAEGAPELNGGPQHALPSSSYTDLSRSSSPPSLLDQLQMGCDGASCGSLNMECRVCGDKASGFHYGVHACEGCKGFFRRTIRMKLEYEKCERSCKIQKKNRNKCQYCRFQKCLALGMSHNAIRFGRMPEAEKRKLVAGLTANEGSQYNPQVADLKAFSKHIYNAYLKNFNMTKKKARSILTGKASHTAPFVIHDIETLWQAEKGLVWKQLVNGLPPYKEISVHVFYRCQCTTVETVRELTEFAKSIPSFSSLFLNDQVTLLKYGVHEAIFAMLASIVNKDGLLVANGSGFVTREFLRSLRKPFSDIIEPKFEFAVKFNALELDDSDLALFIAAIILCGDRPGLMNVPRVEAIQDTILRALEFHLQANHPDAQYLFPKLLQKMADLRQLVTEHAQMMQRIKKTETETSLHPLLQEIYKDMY

Rattus norvegicus [4] = test: Antidiabetic activity in ZDF rat assessed as adiponectin level at 1 mg/kg, po QD for 40 days (reference value: 11.9+/-1.5 ug/ml); type: functional
Rattus norvegicus [5] = test: Antidiabetic activity in ZDF rat assessed as blood glucose level at 0.1 mg/kg, po QD for 40 days (reference value: 771+/-60 mg/dL); type: functional
[6] = AUC in ZDF rat at 3 mg/kg, po; type: ADME, organism-based; parameters: dose 3 mg/kg, route oral; settings: plasma
Method in brief: (§2)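 Male ZDF rats; satellite animals outside the efficacy groups were given oral doses of 3, 10 or 100 mg/kg. Plasma Cmax and AUC were calculated from these animals.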

Rattus norvegicus [7] = test: Antidiabetic activity in ZDF rat assessed as body weight gain at 1 mg/kg, po QD for 40 days (reference value: 133+/-9 g); type: functional
Method in brief: (§3)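 Male ZDF rats, starting at about 6 weeks old, were dosed orally once daily for 40 days in 1.5% CMC/0.2% Tween 20 suspension, n = 8/group. Body weight was followed over the study. Gain was calculated per animal from day 0 to day 40 and compared with vehicle and pioglitazone (3 mg/kg) groups. Data are mean ± SEM.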

Rattus norvegicus [8] = test: Antidiabetic activity in ZDF rat assessed as adiponectin level at 0.1 mg/kg, po QD for 40 days (reference value: 11.9+/-1.5 ug/ml); type: functional
Rattus norvegicus [9] = test: Antidiabetic activity in ZDF rat assessed as adiponectin level at 3 mg/kg, po QD for 40 days (reference value: 11.9+/-1.5 ug/ml); type: functional
[10] = target: T3, Peroxisome proliferator-activated receptor gamma (Homo sapiens, UniProt P37231); test: Partial agonist activity at human PPARgamma-LBD/Gal4 DNA binding domain by transactivation assay
T3 sequence (P37231 whole entry): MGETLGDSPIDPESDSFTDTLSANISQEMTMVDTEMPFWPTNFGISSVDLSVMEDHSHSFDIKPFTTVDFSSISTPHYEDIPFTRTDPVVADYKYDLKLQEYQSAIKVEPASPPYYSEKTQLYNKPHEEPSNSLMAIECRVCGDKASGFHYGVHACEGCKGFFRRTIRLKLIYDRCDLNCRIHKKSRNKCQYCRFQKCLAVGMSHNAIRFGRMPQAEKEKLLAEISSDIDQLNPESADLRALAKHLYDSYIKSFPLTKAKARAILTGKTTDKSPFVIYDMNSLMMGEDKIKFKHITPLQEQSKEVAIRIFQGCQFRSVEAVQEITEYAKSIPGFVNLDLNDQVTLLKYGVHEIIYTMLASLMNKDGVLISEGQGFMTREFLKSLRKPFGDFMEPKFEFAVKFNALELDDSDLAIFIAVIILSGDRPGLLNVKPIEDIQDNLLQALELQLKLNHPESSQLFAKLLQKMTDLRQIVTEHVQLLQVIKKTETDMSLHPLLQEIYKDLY

Rattus norvegicus [11] = test: Antidiabetic activity in ZDF rat assessed as triglyceride level at 30 mg/kg, po QD for 40 days (reference value: 618+/-52 mg/dL); type: functional
[12] = AUC in ZDF rat at 100 mg/kg, po; type: ADME, organism-based; parameters: dose 100 mg/kg, route oral; settings: plasma; method in brief: as §2
Rattus norvegicus [13] = test: Antidiabetic activity in ZDF rat assessed as adiponectin level at 10 mg/kg, po QD for 40 days (reference value: 11.9+/-1.5 ug/ml); type: functional
[14] = AUC in SHR rat at 10 mg/kg, po; type: ADME, organism-based; parameters: dose 10 mg/kg, route oral; settings: plasma; method in brief: as §1
[15] = Cmax in ZDF rat at 3 mg/kg, po; type: ADME, organism-based; parameters: dose 3 mg/kg, route oral; settings: in vivo; method in brief: as §2
Rattus norvegicus [16] = test: Antidiabetic activity in ZDF rat assessed as body weight gain at 30 mg/kg, po QD for 40 days (reference value: 133+/-9 g); type: functional; method in brief: as §3
Rattus norvegicus [17] = test: Antihypertensive activity in SHR rat assessed as decrease in arterial blood pressure at 0.3 to 10 mg/kg, po administered as single dose measured after 20 hrs; type: functional, organism-based; settings: Artery
Method in brief: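 SHR carried aortic radiotelemetry transmitters implanted under Telazol anesthesia and recovered for at least 1 week. Rats were randomized by 2 h baseline mean BP. Each received vehicle by oral gavage on Day 0 and a single drug dose (0.3–10 mg/kg) on Day 1, with BP followed 20 h each day. The change was taken as Day 1 minus Day 0, n = 8/group.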

[18] = Half life in rat at 1 mg/kg, iv; type: ADME, organism-based; parameters: dose 1 mg/kg, route intravenous; settings: in vivo
Rattus norvegicus [19] = test: Antidiabetic activity in ZDF rat assessed as blood glucose level at 100 mg/kg, po QD for 40 days (reference value: 771+/-60 mg/dL); type: functional
Rattus norvegicus [20] = test: Antidiabetic activity in ZDF rat assessed as blood glucose level at 10 mg/kg, po QD for 40 days (reference value: 771+/-60 mg/dL); type: functional
Rattus norvegicus [21] = test: Antihypertensive activity in SHR rat assessed as induction of reflex tachycardia at 10 mg/kg, po single dose measured 4 to 8 hrs post dosing

- Cmax [1]: 3070 ng/mL
- Ki [2]: > 10000 nM
- Activity [3]: inactive
- AUC [6]: 4.4 µg·h/mL
- EC50 [10]: 212 nM
- AUC [12]: 2600 µg·h/mL
- AUC [14]: 6.83 µg·h/mL
- Cmax [15]: 267 ng/mL
- half-life [18]: 2.1 h
Compound: CCc1nc2c(C)cc(CC(C)C)nc2n1[C@H]1CCc2cc(-c3ccccc3-c3nnn[nH]3)ccc21
- Activity (Rattus norvegicus [4]): 10.2 µg/mL
- Activity (Rattus norvegicus [5]): 771 mg/dL
- Activity (Rattus norvegicus [7]): 150 g
- Activity (Rattus norvegicus [8]): 9.9 µg/mL
- Activity (Rattus norvegicus [9]): 11.4 µg/mL
- Activity (Rattus norvegicus [11]): 288 mg/dL
- Activity (Rattus norvegicus [13]): 24.4 µg/mL
- Activity (Rattus norvegicus [16]): 202 g
- Activity (Rattus norvegicus [17]): Active
- Activity (Rattus norvegicus [19]): 116 mg/dL
- Activity (Rattus norvegicus [20]): 159 mg/dL
- Activity (Rattus norvegicus [21]): Active

Reference: ChEMBL document CHEMBL1800018, “Discovery of a series of imidazo[4,5-b]pyridines with dual activity at angiotensin II type 1 receptor and peroxisome proliferator-activated receptor-γ” (J Med Chem, 2011)
